Measurements taken from ChEMBL document CHEMBL1125138, “1,3-Dialkyl-3-acyltriazenes, a novel class of antineoplastic alkylating agents” (J Med Chem, 1990).

Experiments:
NCI-H125 = assay: Evaluated for the inhibitory concentration required to cause growth inhibition of H125 cell line of lung using the Microculture Tetrazolium (MTT) Cytotoxicity Assay; assay type: functional, cell-based; settings: Homo sapiens
Outline: (§1)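 MTT microculture tetrazolium growth assay on human cell lines and normal fibroblasts. Cells seeded at 1000 cells/well, with compound added 24 h after plating. Cultures then incubated a further 6 days at 37 °C before MTT read-out of growth versus untreated cells.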

P388 [1] = assay: Evaluated in vivo for antineoplastic activity against P388 murine leukemia tumor […] after administering intra peritoneal injection at a dose of 100 mg/kg.; assay type: functional, Mus musculus
Outline: (§2)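 P388 leukemia-bearing mice, run through the NCI Developmental Therapeutics Program. Compound given ip once daily on 5 consecutive days. Activity read out as % T/C.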

MX1 [2] = assay: Evaluated in vivo for antineoplastic activity against MX-1 mammary carcinoma tumor xenograft in nude mice after administering intra peritoneally 3 injections at a dose of 400 mg/kg; assay type: functional, Homo sapiens
Outline: (§3)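 Nude mice bearing tumor xenografts, run through the NCI Developmental Therapeutics Program. Compound given ip as three injections at 4-day intervals for MX-1 mammary, LX-1 lung and LOX melanoma. Activity read out as % T/C.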

A673 = assay: Evaluated for the inhibitory concentration required to cause growth inhibition of A673Mer+ sarcoma cell line using the MTT Cytotoxicity Assay; assay type: functional, cell-based; settings: Homo sapiens; outline: as §1
[3] = Evaluated in vivo for antineoplastic activity against LOX melanoma amelanotic tumor xenograft in nude mice after administering intra peritoneally 3 injections at a dose of 200 mg/kg; assay type: functional, Homo sapiens; outline: as §3
[4] = Evaluated in vivo for antineoplastic activity against LX-1 Lung small cell carcinoma tumor xenograft in nude mice after administering intra peritoneally 3 injections at a dose of 100 mg/kg; assay type: functional, Homo sapiens; outline: as §3
LOX IMVI = assay: Evaluated for the inhibitory concentration required to cause growth inhibition of LOX melanoma cell line using the MTT Cytotoxicity Assay; assay type: functional, cell-based; settings: Homo sapiens; outline: as §1
A704 = assay: Evaluated for the inhibitory concentration required to cause growth inhibition of A704Rem- renal cell line using the MTT Cytotoxicity Assay; assay type: functional, cell-based; settings: Homo sapiens; outline: as §1
NCI-H522 (Homo sapiens) = assay: Evaluated for the inhibitory concentration required to cause growth inhibition of H522 cell line of lung using the Microculture Tetrazolium (MTT) Cytotoxicity Assay
[5] = Evaluated in vivo for antineoplastic activity against LOX melanoma amelanotic tumor xenograft in nude mice after administering intra peritoneally 3 injections at a dose of 100 mg/kg; assay type: functional, Homo sapiens; outline: as §3
DOD-1 = assay: Evaluated for the inhibitory concentration required to cause growth inhibition of DOD-1 breast cell line using the MTT Cytotoxicity Assay; assay type: functional, cell-based; settings: Homo sapiens; outline: as §1
[6] = Evaluated in vivo for antineoplastic activity against LX-1 Lung small cell carcinoma tumor xenograft in nude mice after administering intra peritoneally 3 injections at a dose of 200 mg/kg; assay type: functional, Homo sapiens; outline: as §3
NCI-H23 = assay: Evaluated for the inhibitory concentration required to cause growth inhibition of H23 cell line of lung using the Microculture Tetrazolium (MTT) Cytotoxicity Assay; assay type: functional, cell-based; settings: Homo sapiens; outline: as §1
RPMI-7951 = assay: Evaluated for the inhibitory concentration required to cause growth inhibition of RPMI7951 melanoma cell line using the MTT Cytotoxicity Assay; assay type: functional, cell-based; settings: Homo sapiens; outline: as §1
OVCAR-4 = assay: Evaluated for the inhibitory concentration required to cause growth inhibition of OVCAR-4 ovarian cell line using the MTT Cytotoxicity Assay; assay type: functional, cell-based; settings: Homo sapiens; outline: as §1
MCF7 = assay: Evaluated for the inhibitory concentration required to cause growth inhibition of MCF-7 breast cell line using the MTT Cytotoxicity Assay; assay type: functional, cell-based; settings: Homo sapiens; outline: as §1
P388 [7] = assay: Evaluated in vivo for antineoplastic activity against P388 murine leukemia tumor […] after administering intra peritoneal injection at a dose of 200 mg/kg.; assay type: functional, Mus musculus; outline: as §2
MX1 [8] = assay: Evaluated in vivo for antineoplastic activity against MX-1 mammary carcinoma tumor xenograft in nude mice after administering intra peritoneally 3 injections at a dose of 200 mg/kg; assay type: functional, Homo sapiens; outline: as §3
Malme-3M = assay: Evaluated for the inhibitory concentration required to cause growth inhibition of MALME-3M melanoma cell line using the MTT Cytotoxicity Assay; assay type: functional, cell-based; settings: Homo sapiens; outline: as §1
MX1 [9] = assay: Evaluated in vivo for antineoplastic activity against MX-1 mammary carcinoma tumor xenograft in nude mice after administering intra peritoneally 3 injections at a dose of 100 mg/kg; assay type: functional, Homo sapiens; outline: as §3
NCI/ADR-RES = assay: Evaluated for the inhibitory concentration required to cause growth inhibition of MCF-7ADR breast cell line using the MTT Cytotoxicity Assay; assay type: functional, cell-based; settings: Homo sapiens; outline: as §1
[10] = Evaluated in vivo for antineoplastic activity against LOX melanoma amelanotic tumor xenograft in nude mice after administering intra peritoneally 3 injections at a dose of 800 mg/kg; assay type: functional, Homo sapiens; outline: as §3
NCI-H460 = assay: Evaluated for the inhibitory concentration required to cause growth inhibition of H460 cell line of lung using the Microculture Tetrazolium (MTT) Cytotoxicity Assay; assay type: functional, cell-based; settings: Homo sapiens; outline: as §1
NCI-H358 = assay: Evaluated for the inhibitory concentration required to cause growth inhibition of H358M cell line of lung using the Microculture Tetrazolium (MTT) Cytotoxicity Assay; assay type: functional, cell-based; settings: Homo sapiens; outline: as §1
CCD 19Lu = assay: Evaluated for the inhibitory concentration required to cause growth inhibition of CCD-19Lu fibroblasts cell line using the MTT Cytotoxicity Assay; assay type: functional, cell-based; settings: Homo sapiens; outline: as §1
TE-671 = assay: Evaluated for the inhibitory concentration required to cause growth inhibition of TE-671 cell line of central nervous system (CNS)using the MTT Cytotoxicity Assay; assay type: functional, cell-based; settings: Homo sapiens; outline: as §1
NCI-H322M = assay: Evaluated for the inhibitory concentration required to cause growth inhibition of H322M cell line of lung using the Microculture Tetrazolium (MTT) Cytotoxicity Assay; assay type: functional, cell-based; settings: Homo sapiens; outline: as §1
A 172 = assay: Evaluated for the inhibitory concentration required to cause growth inhibition of A172Mer- cell line of central nervous system (CNS) using the MTT Cytotoxicity Assay; assay type: functional, cell-based; settings: Homo sapiens; outline: as §1
U-251 = assay: Evaluated for the inhibitory concentration required to cause growth inhibition of U251 cell line of central nervous system (CNS) using the MTT Cytotoxicity Assay; assay type: functional, cell-based; settings: Homo sapiens
Outline: (§4)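 MTT cell-growth assay in human cell lines: cells harvested and seeded at 1000 cells/well in 96-well plates. Compound added after 24 h, then cultures incubated a further 6 days at 37 °C. Growth measured with and without agent.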

A498 = assay: Evaluated for the inhibitory concentration required to cause growth inhibition of A498Rem- renal cell line using the MTT Cytotoxicity Assay; assay type: functional, cell-based; settings: Homo sapiens; outline: as §1
SK-MEL-5 = assay: Evaluated for the inhibitory concentration required to cause growth inhibition of SK-MEL-5 melanoma cell line using the MTT Cytotoxicity Assay; assay type: functional, cell-based; settings: Homo sapiens; outline: as §1
P388 [11] = assay: Evaluated in vivo for antineoplastic activity against P388 murine leukemia tumor […] after administering intra peritoneal injection at a dose of 50 mg/kg.; assay type: functional, Mus musculus; outline: as §2
[12] = Evaluated in vivo for antineoplastic activity against LOX melanoma amelanotic tumor xenograft in nude mice after administering intra peritoneally 3 injections at a dose of 400 mg/kg; assay type: functional, Homo sapiens; outline: as §3
OVCAR-3 = assay: Evaluated for the inhibitory concentration required to cause growth inhibition of OVCAR-3 ovarian cell line using the MTT Cytotoxicity Assay; assay type: functional, cell-based; settings: Homo sapiens; outline: as §1
[13] = tested on: MAR BEL fibroblasts cell line; assay: Evaluated for the inhibitory concentration required to cause growth inhibition of MAR BEL fibroblasts cell line using the MTT Cytotoxicity Assay; assay type: functional, cell-based; settings: Homo sapiens; outline: as §1
A549 = assay: Evaluated for the inhibitory concentration required to cause growth inhibition of A549Rem- cell line of lung using the MTT Cytotoxicity Assay; assay type: functional, cell-based; settings: Homo sapiens; outline: as §1
WiDr = assay: Evaluated for the inhibitory concentration required to cause growth inhibition of WiDR colon cell line using the MTT Cytotoxicity Assay; assay type: functional, cell-based; settings: Homo sapiens; outline: as §4
HOS-TE85 = assay: Evaluated for the inhibitory concentration required to cause growth inhibition of TE85Mer+ sarcoma cell line using the MTT Cytotoxicity Assay; assay type: functional, cell-based; settings: Homo sapiens; outline: as §1
A-427 = assay: Evaluated for the inhibitory concentration required to cause growth inhibition of A427Mer- cell line of lung using the MTT Cytotoxicity Assay; assay type: functional, cell-based; settings: Homo sapiens; outline: as §1
P388 [14] = assay: Evaluated in vivo for antineoplastic activity against P388 murine leukemia tumor […] after administering intra peritoneal injection on each of 5 consecutive days at a dose of 30.0 mg/kg; assay type: functional, Mus musculus; outline: as §2

SMILES	IC50 (NCI-H125) [µM]	IC50 (A673) [µM]	IC50 (LOX IMVI) [µM]	IC50 (A704) [µM]	IC50 (NCI-H522 (Homo sapiens)) [µM]	IC50 (DOD-1) [µM]	IC50 (NCI-H23) [µM]	IC50 (RPMI-7951) [µM]	IC50 (OVCAR-4) [µM]	IC50 (MCF7) [µM]	IC50 (Malme-3M) [µM]	IC50 (NCI/ADR-RES) [µM]	IC50 (NCI-H460) [µM]	IC50 (NCI-H358) [µM]	IC50 (CCD 19Lu) [µM]	IC50 (TE-671) [µM]	IC50 (NCI-H322M) [µM]	IC50 (A 172) [µM]	IC50 (U-251) [µM]	IC50 (A498) [µM]	further results
CNC(=O)N(C)/N=N\CCCl	45	35	10	35	13	21	18	18	20	14	28	17	60	60	60	55	37	27	30	20	T/C (P388 [1]): 196%; T/C (MX1 [2]): -76%; T/C [3]: 309%; T/C [4]: -19%; T/C [5]: 201%; T/C [6]: -66%; T/C (P388 [7]): 297%; T/C (MX1 [8]): 1%; T/C (MX1 [9]): 15%; T/C [10]: 309%; IC50 (SK-MEL-5): 13 µM; T/C (P388 [11]): 175%; T/C [12]: 309%; IC50 (OVCAR-3): 20 µM; IC50 [13]: 47 µM; IC50 (A549): 26 µM; IC50 (WiDr): 14 µM; IC50 (HOS-TE85): 26 µM; IC50 (A-427): 18 µM
CCOC(=O)N(C)/N=N\CCCl	30	20	2.4	18	10	20	16	13	26	16	15	17	50	50	45	34	14	18	8	16	T/C (P388 [14]): 175%; IC50 (SK-MEL-5): 10 µM; IC50 (OVCAR-3): 26 µM; IC50 [13]: 46 µM; IC50 (A549): 14 µM; IC50 (WiDr): 13 µM; IC50 (HOS-TE85): 26 µM; IC50 (A-427): 11 µM
